Laboratory results reported in ChEMBL document CHEMBL3124750 (Bioorg Med Chem Lett, 2014).

Tests used:
[1] = Octanol-buffer partition coefficient, log D of the compound at pH 7.4 by HPLC method; assay type: physicochemical
Outline: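 The HPLC retention time was converted to logD7.4 by calibration against known logD values of similar compounds. C18 column (4.6 x 20 mm, 3.5 µm); A: 5 mM MOPS/(CH3)4NOH pH 7.4; B: 5% MOPS/(CH3)4NOH (100 mM, pH 7.4) in 95% acetonitrile; gradient 98:2 to 0:100; 1.2 mL/min; 25 °C; detection at 254 nm.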

[2] = Displacement of [3H]flunitrazepam from CBR in rat cerebral cortex membrane homogenates; assay type: cell membranes
Outline: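 Central benzodiazepine receptor counter-screen: competition against [3H]flunitrazepam (Kd = 2.1 nM, used at 0.4 nM) on rat cerebral cortex membrane homogenates; Ki values derived.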

Liver microsome [3] = experiment: Drug metabolism in rat liver microsomes assessed as retention time of compound after 30 mins by LC-MS/MS analysis; assay type: ADME; details: 0.5 h
Outline: (§1)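 Rat liver microsomes, 30 min incubation; metabolites detected by LC-MS and MS-MS. Chromatography: C18 column (2.1 x 150 mm, 5 µm), water/acetonitrile each with 0.05% formic acid, gradient 60:40 to 20:80 over 20 min, 200 µL/min; UV detection at 275 nm; retention times recorded.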

Liver microsome [4] = experiment: Drug metabolism in rat liver microsomes assessed as retention time of dihydroxylated M4 metabolite formation after 30 mins by LC-MS/MS analysis; assay type: ADME; details: 0.5 h; outline: as §1
Liver microsome [5] = experiment: Drug metabolism in rat liver microsomes assessed as retention time of deethylated M1 metabolite formation after 30 mins by LC-MS/MS analysis; assay type: ADME; details: 0.5 h; outline: as §1
Liver microsome [6] = experiment: Drug metabolism in rat liver microsomes assessed as retention time of hydroxylated M2 metabolite formation after 30 mins by LC-MS/MS analysis; assay type: ADME; details: 0.5 h; outline: as §1
Translocator protein = Translocator protein (Rattus norvegicus, UniProt P16257); experiment: Displacement of [3H]PK11195 from TSPO in rat heart membrane homogenates; assay type: cell membranes
Liver microsome [7] = experiment: Drug metabolism in rat liver microsomes assessed as retention time of hydroxylated M3 metabolite formation after 30 mins by LC-MS/MS analysis; assay type: ADME; details: 0.5 h; outline: as §1
Striatum [8] = experiment: Ratio of drug level from ipsilateral to contralateral in Wistar rat administered as iv measured after 60 mins of postinjection by MicroPET imaging analysis; assay type: ADME, organism-based; details: in vivo, 1 h
Outline: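 Anesthetized Wistar rats lesioned by AMPA injection into the right striatum 7 days earlier received the [18F] tracer i.v. for microPET. The ratio is bound tracer in the lesion divided by bound tracer in the contralateral side at 60 min post-injection.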

Striatum [9] = experiment: Drug uptake in iv dosed AMPA lesioned Wistar rat brain contralateral side of striatum measured after 60 mins by MicroPET imaging analysis; assay type: ADME, organism-based; details: in vivo, 1 h
Outline: (§2)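 MicroPET on anesthetized Wistar rats 7 days after AMPA injection into the right striatum. The [18F]-labelled tracer was given i.v.; uptake is expressed as percent injected dose per mL (% ID/mL) in the lesioned striatum or the contralateral area at 60 min.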

Striatum [10] = experiment: Drug uptake in iv dosed AMPA lesioned Wistar rat brain striatum measured after 60 mins by MicroPET imaging analysis; assay type: ADME, organism-based; details: in vivo, 1 h; outline: as §2

Sequence of Translocator protein (P16257 whole entry, looked up): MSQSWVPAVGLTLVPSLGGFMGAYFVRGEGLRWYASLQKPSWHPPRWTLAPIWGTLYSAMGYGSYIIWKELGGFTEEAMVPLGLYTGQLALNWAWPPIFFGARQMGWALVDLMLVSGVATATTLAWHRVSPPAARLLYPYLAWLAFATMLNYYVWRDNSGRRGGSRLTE

SMILES	logD [1]	Ki [2]	Retention_time (Liver microsome [3])	Retention_time (Liver microsome [4])	Retention_time (Liver microsome [5])	Retention_time (Liver microsome [6])	Ki (Translocator protein)	Retention_time (Liver microsome [7])	Ratio (Striatum [8])	Drug uptake (Striatum [9])	Drug uptake (Striatum [10])
CCN(CC)C(=O)Cc1c(-c2ccc(OCCF)cc2)nn2c(C)cc(C)nc12 [DPA-714]	2.89	> 1000 nM	–	–	–	–	–	–	–	–	–
CCN(CC)C(=O)Cc1c(-c2ccc(C#CCCCCF)cc2)nn2c(C)cc(C)nc12	4.35	> 1000 nM	15.81 min	5.89 min	11.68 min	11.19 min	0.79 nM	10.01 min	–	–	–
CCC(C)N([11CH3])C(=O)c1cc2ccccc2c(-c2ccccc2Cl)n1 (stereo not drawn)	–	–	–	–	–	–	–	–	1.65	–	–
CCN(CC)C(=O)Cc1c(-c2ccc(C#CCCF)cc2)nn2c(C)cc(C)nc12	3.67	> 1000 nM	15.81 min	5.89 min	11.68 min	11.19 min	0.74 nM	10.01 min	–	–	–
CCN(CC)C(=O)Cc1c(-c2ccc(C#CCCCF)cc2)nn2c(C)cc(C)nc12	4.06	> 1000 nM	17.05 min	3.43 min	12.08 min	11.37 min	0.35 nM	8.92 min	–	–	–
CCN(CC)C(=O)Cc1c(-c2ccc(C#CCF)cc2)nn2c(C)cc(C)nc12	3.61	> 1000 nM	15.66 min	–	11.41 min	11 min	0.54 nM	–	–	–	–
CCN(CC)C(=O)Cc1c(-c2ccc(OCC[18F])cc2)nn2c(C)cc(C)nc12 [DPA-714 F-18]	–	–	–	–	–	–	–	–	–	0.08 %ID/ml	0.3 %ID/ml
CCN(CC)C(=O)Cc1c(-c2ccc(C#CCCC[18F])cc2)nn2c(C)cc(C)nc12	–	–	–	–	–	–	–	–	4.62	0.05 %ID/ml	0.24 %ID/ml
